# “And” between values parts separate entries of the source, which are not always exact repeats. Equal entries are not always repeated.
# Tested on: HL-60
# Test: Ability to inhibit human leukemic HL-60 cell growth in culture
# Format: functional, cell-based
# Conditions: Homo sapiens, HL-60
# Outline: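 HL-60 cells seeded at 1.5 × 10^5/mL in RPMI 1640 and exposed to compound at 0.0025–0.05 mg/mL (in 0.1% DMSO). Incubation was 72 h at 37 °C under humidified 5% CO2. Viable cells were counted by trypan blue exclusion on a hemocytometer. IC50 was the median-effect concentration, taken from a median-effect plot of fractional inhibition over three to five dose-effect levels.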
row,SMILES,IC50
1,COc1c(OC)c(OC)c2c(c1O)c(=O)c1cc([N+](=O)[O-])ccc1n2C,> 100 µM
2,COc1c(OC)c(O)c2c(O)c3ccc(O)c(OC)c3nc2c1OC,> 100 µM
3,CCN(CC)CCn1c2c(OC)c(O)ccc2c(=O)c2c(O)c(OC)c(OC)c(OC)c21,62.2 µM
4,COc1ccc2c(=O)c3c(OC)c(OC)c(OC)c(OC)c3n(C)c2c1OC,23.3 µM
5,COc1c(OC)c(OC)c2c(c1O)c(=O)c1cccc(OC)c1n2C,12.8 µM
6,COc1ccc2c(=O)c3c(O)c(OC)c(OC)c(OC)c3n(C)c2c1OC,3.4 µM
7,COc1cc2c(c3c1c(=O)c1ccccc1n3C)C=CC(C)(C)O2 [ACRONINE],26.2 µM
8,COc1c(OC)c(OC)c2c(c1O)c(=O)c1ccc(O)c(OC)c1n2C [GLYFOLINE],2.2 µM

# Other lines, results leading:
row,IC50,SMILES
1,> 100 µM,COc1c(OC)c(OC)c2c(c1O)c(=O)c1ccc([N+](=O)[O-])cc1n2C
2,10.6 µM,CNc1ccc2c(=O)c3c(O)c(OC)c(OC)c(OC)c3n(C)c2c1
3,11.6 µM,COc1c(OC)c(OC)c2c(c1O)c(=O)c1ccc(N)cc1n2C
4,44.4 µM,COc1c(OC)c(OC)c2c(c1O)c(=O)c1cc(N)ccc1n2C
5,9.4 µM,COc1c(OC)c(OC)c2c(c1O)c(=O)c1ccc(N(C)C)cc1n2C

# Same assay, conditions: hl-60
row,IC50,SMILES
1,91.9 µM and 23.7 µM,COc1c(OC)c(OC)c2c(c1OC)c(=O)c1ccc(O)c(OC)c1n2C
